ARFGAP1 inhibitor = inhibits rat ARF GTPase activating protein 1; Q62848; Arfgap1-stimulated ARF1 GTP hydrolysis, GDP FP detection; inhibition, % at 16.5 µM; 0.26% of 360,000 active; AID 651572;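 active = inhibition above a per-plate limit, mean inhibition of low control wells plus 3 SD, cut at about 25% in these data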
Target sequence (Q62848 1-136 limits assumed): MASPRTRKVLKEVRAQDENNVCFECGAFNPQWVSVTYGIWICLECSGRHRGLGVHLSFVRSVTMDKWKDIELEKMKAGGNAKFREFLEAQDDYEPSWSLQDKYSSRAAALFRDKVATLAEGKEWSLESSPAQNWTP
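Assay system: purified rat His6-Arfgap1 residues 1-136 (GAP domain); Reagent: human Δ17 ARF1 bound to GTP; Dosing: 16.5 µM single point, 1.26% DMSO; Times: GTP hydrolysis reaction 2 h at 25 °C; Signal: FP, GDP Alexa 633 tracer displaced from anti-GDP antibody, 620/688 nm; Measure: % inhibition from polarization.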
FGF22 binding = FGF22 (human) thermal shift binding | Q9HCT0 | recombinant FGF22 thermal shift, SYPRO orange fluorescence; percent of sucrose octasulfate shift, DMSO zero | activity (Tm shift, normalised), % at 9.99 µM | 1.5% of 340,000 active;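 active = mean Tm shift, scaled 0 neutral to 100 positive control, at about 1.3% or above, every replicate too, limit read from the data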
Rtt109 HAT inh = C. albicans Rtt109 histone acetyltransferase inhibition; Q5AAJ8; purified Rtt109/Vps75, ThioGlo CoA-SH fluorescence, 4 h; inhibition, % at 34.9 µM; 0.16% of 330,000 active; AID 540336;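 active = inhibition of at least 50% in every replicate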
Target sequence (Q5AAJ8 whole entry, looked up): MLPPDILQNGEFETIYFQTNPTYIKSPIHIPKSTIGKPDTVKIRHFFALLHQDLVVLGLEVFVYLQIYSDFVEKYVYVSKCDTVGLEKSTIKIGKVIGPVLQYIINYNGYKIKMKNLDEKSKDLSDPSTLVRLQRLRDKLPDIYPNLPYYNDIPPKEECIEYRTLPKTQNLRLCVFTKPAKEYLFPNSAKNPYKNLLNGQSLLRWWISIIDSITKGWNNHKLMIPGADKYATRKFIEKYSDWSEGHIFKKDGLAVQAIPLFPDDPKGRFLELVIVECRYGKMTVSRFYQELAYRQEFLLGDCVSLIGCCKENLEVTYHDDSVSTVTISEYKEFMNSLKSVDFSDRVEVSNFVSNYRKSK
ASAP1 inh = blocks human ASAP1-stimulated Arf1 GTP hydrolysis | Q9ULH1 | GDP FP detection | inhibition, % at 16.5 µM | 0.19% of 360,000 active; in the data active = inhibition above about 25%
Efflux pump inh = blocks antifungal efflux pumps in multiplex yeast assay; S. cerevisiae Candida pump triplex, Nile Red efflux; inhibition, % at 10 µM; 0.44% of 330,000 active; AID 485275;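 active = plate passing quality check with inhibition over a set limit, or well fluorescence over plate mean plus 4 SD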;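 also: Nile Red retained in pooled yeast measured as flow cytometry median fluorescence; higher means more Nile Red kept so more efflux inhibition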
Cmpd fluor yeast = compound fluorescence in yeast efflux pump counter-screen. fluorescence ratio to DMSO, % at 10 µM. shares compounds with Efflux pump inh. AID 588517. 4% of 1,700 active. S. cerevisiae AD/pABC3, flow cytometry;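 active = fluorescence ratio to DMSO above its plate's cutoff, the plate mean ratio plus 5 SD, cut at about 210% in these data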;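 also: unstained yeast with no Nile Red so the signal is compound autofluorescence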
Mdr1 pump inh = blocks the Candida albicans Mdr1 efflux pump in yeast | shares compounds with Efflux pump inh | S. cerevisiae AD/CaMDR1, Nile Red efflux, flow cytometry | inhibition, % at 10 µM | 1% of 1,700 active; in the data active = inhibition above about 26%;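 also: higher means more Nile Red retained so more efflux inhibition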
Cdr2 pump inh = inhibitors of Candida albicans Cdr2 efflux pump; shares compounds with Efflux pump inh; S. cerevisiae AD/CaCDR2, Nile Red retention, flow cytometry; Nile Red retention ratio vs DMSO, % at 10 µM; 4% of 1,700 active; in the data active = Nile Red retention ratio vs DMSO above about 190%;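 also: higher ratio means more blocking of Cdr2 efflux of the dye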
CaCdr1 efflux inh = blocks the Candida albicans Cdr1 efflux pump in yeast | shares compounds with Efflux pump inh | S. cerevisiae AD/CaCDR1, Nile Red efflux, flow cytometry | inhibition, % at 10 µM | 1% of 1,700 active;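 active = inhibition above the screen-wide mean plus twice its standard deviation, cut at about 32% in these data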
Large screens that a line does not name were inactive (follow-up assays come after a bar, where shown). An excerpt weighted towards active compounds, which were near 1.9% of everything screened.

O=C(C1CCC1)N1CCc2cc(S(=O)(=O)Nc3ccc4c(c3)OCCO4)ccc21	none (no result: FGF22 binding) | Cmpd fluor yeast inactive | Mdr1 pump inh inactive | Cdr2 pump inh inactive | CaCdr1 efflux inh inactive
CSc1nc(-c2ccccc2)nc(N2CCOCC2)c1C(C)=O	none | Cmpd fluor yeast inactive | Mdr1 pump inh inactive | Cdr2 pump inh inactive | CaCdr1 efflux inh inactive
COc1ccc(C(=O)OCC(=O)Nc2cc(S(=O)(=O)N3CCOCC3)ccc2N2CCCC2)cc1	none (no result: Rtt109 HAT inh)
CCN(CC)S(=O)(=O)c1cccc(NC(=O)COC(=O)c2cc(=O)c3ccccc3o2)c1	none
COc1cc2sc(-c3ccccc3OC)c(-c3ccc(OCCN4CCOCC4)cc3)c2cc1OC	none (no result: ARFGAP1 inhibitor, FGF22 binding, ASAP1 inh) | Cmpd fluor yeast inactive | Mdr1 pump inh inactive | Cdr2 pump inh inactive | CaCdr1 efflux inh inactive
CC(=O)c1c(N2CCOCC2)[nH]c(-c2ccccc2)nc1=S	none | Cmpd fluor yeast inactive | Mdr1 pump inh inactive | Cdr2 pump inh inactive | CaCdr1 efflux inh inactive
CC1CCCN(CCCNS(=O)(=O)c2ccc3c(c2)CCN3C(=O)C2CC2)C1 (stereo unspecified)	Efflux pump inh 1.4 | Cmpd fluor yeast inactive | Mdr1 pump inh inactive | Cdr2 pump inh inactive | CaCdr1 efflux inh inactive
Cc1ccc(S(=O)(=O)NCC(=O)OCC(=O)Nc2ncc(Cl)cc2Cl)cc1	none (no result: FGF22 binding)
O=C(CN1CCOCC1)N1CC2(C1)[C@H](c1ccccc1)[C@@H](CO)N2Cc1cccc(F)c1	none (no result: ARFGAP1 inhibitor, Rtt109 HAT inh, ASAP1 inh, Efflux pump inh)
COc1ccccc1/C=C/C1=NC(=C\C=C/c2ccccc2)/C(=O)O1	Efflux pump inh 5.2 | Cmpd fluor yeast inactive | Mdr1 pump inh inactive | Cdr2 pump inh inactive | CaCdr1 efflux inh inactive
COc1ccc(NC(=O)C(=O)NCCN2CCN(C(=O)c3ccc(C(C)(C)C)cc3)CC2)cc1	none
O=C(/C=C/c1ccc(Br)cc1)c1ccc(NC(=O)c2ccco2)cc1	Efflux pump inh 5.8 (no result: FGF22 binding) | Cmpd fluor yeast inactive | Mdr1 pump inh inactive | Cdr2 pump inh inactive | CaCdr1 efflux inh inactive
CCn1cc(/C=C/c2cc[n+](C)cc2)c2ccccc21	Efflux pump inh 5.0 | Cmpd fluor yeast 726 | Mdr1 pump inh inactive | Cdr2 pump inh inactive | CaCdr1 efflux inh inactive
Cc1nn(C)c(Sc2ccccc2N)c1[N+](=O)[O-]	Rtt109 HAT inh 153, Efflux pump inh 0.9 | Cmpd fluor yeast inactive | Mdr1 pump inh inactive | Cdr2 pump inh inactive | CaCdr1 efflux inh inactive
COc1cc(/C=C(\C#N)C(=O)c2c[nH]c3ccccc23)cc(OC)c1O	Efflux pump inh 0.9 | Cmpd fluor yeast inactive | Mdr1 pump inh inactive | Cdr2 pump inh inactive | CaCdr1 efflux inh inactive
CCSc1cc(N2CCCC2)nc(-c2ccccc2Cl)n1	none | Cmpd fluor yeast inactive | Mdr1 pump inh inactive | Cdr2 pump inh inactive | CaCdr1 efflux inh inactive
Cc1ccc(C)c(C(=O)COC(=O)c2ccc(Br)o2)c1	none (no result: FGF22 binding)
O=C(CNC(=O)c1cccc(F)c1)N/N=C/c1cc(Br)ccc1OC(=O)/C=C/c1ccco1	none (no result: Efflux pump inh)
CCOc1ccccc1-c1nc(C(N)=O)c2[nH]c(=O)n(-c3ccc(F)cc3)c2n1	none | Cmpd fluor yeast inactive | Mdr1 pump inh inactive | Cdr2 pump inh inactive | CaCdr1 efflux inh inactive
C[C@H]1CCCCO[C@@H](CN(C)C(=O)Nc2ccc3c(c2)OCO3)[C@@H](C)CN([C@@H](C)CO)C(=O)c2cc(NC(=O)Nc3ccc(F)cc3)ccc2O1	none (no result: ARFGAP1 inhibitor, Rtt109 HAT inh, ASAP1 inh, Efflux pump inh)
Fc1ccc(-c2csc3[n+]2CCS3)cc1	Efflux pump inh 3.0 (no result: FGF22 binding) | Cmpd fluor yeast inactive | Mdr1 pump inh inactive | Cdr2 pump inh inactive | CaCdr1 efflux inh inactive
C=CCn1c(C)c(/C=C/c2cc[n+](C)cc2)c2ccccc21	Efflux pump inh 1.4 | Cmpd fluor yeast 684 | Mdr1 pump inh inactive | Cdr2 pump inh inactive | CaCdr1 efflux inh inactive

Source: PubChem
